CXCR6 inh: CXCR6 receptor inhibitors, primary screen, cell-based, beta-arrestin, luminescence, CHO-K1 PathHunter, 1536-well. C-X-C chemokine receptor type 6 (Homo sapiens), O00574. hit rate 0.36% among 360,000. inhibition, % at 20 µM; in the data active = inhibition above about 34%, passing the limit was not always enough;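 note: antagonist mode with CXCL16 agonist at 10 nM final; 0% = 10 nM CXCL16 with DMSO and 100% = unstimulated wells without agonist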
Target sequence (O00574 whole entry, looked up): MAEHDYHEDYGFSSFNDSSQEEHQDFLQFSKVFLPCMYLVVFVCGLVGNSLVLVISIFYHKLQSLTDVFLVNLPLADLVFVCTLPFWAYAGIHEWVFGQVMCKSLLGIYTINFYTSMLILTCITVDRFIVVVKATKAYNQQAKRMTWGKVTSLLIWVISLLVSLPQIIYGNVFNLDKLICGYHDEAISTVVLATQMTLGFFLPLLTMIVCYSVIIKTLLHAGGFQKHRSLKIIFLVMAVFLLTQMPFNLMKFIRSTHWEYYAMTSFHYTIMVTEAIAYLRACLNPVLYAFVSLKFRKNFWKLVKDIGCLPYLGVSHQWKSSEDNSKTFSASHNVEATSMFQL
EBI2 block: EBI2 receptor antagonists, beta-arrestin recruitment, primary screen, cell-based, luminescence, 7a,25-OHC stimulation, uHTS | inhibition, % at 5 µM | G-protein coupled receptor 183 (Homo sapiens), P32249 | hit rate 0.81% among 360,000 | 7a,25-OHC stimulated; in the data active = inhibition above about 38%;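 note: enzyme fragment complementation signal reports receptor beta-arrestin coupling in cells; 0% = agonist plus DMSO wells and 100% = wells without agonist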
APJ antagonist: antagonists of human apelin receptor APJ, primary screen, CHO-K1 cells, beta-arrestin complementation, luminescence | inhibition, % at 20 µM | hit rate 0.32% among 330,000 | AID 2521, 2010;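 active = inhibition above about 40% at 20 µM, limit read from the data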;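 note: cells challenged with 10 nM apelin-13 agonist together with compound; plate controls were apelin-13 plus DMSO wells for no effect and DMSO wells lacking apelin-13 for full effect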
m5-HT2A agonist: mouse Htr2a agonists via beta-arrestin recruitment, primary screen, cell-based, luminescence. 5-hydroxytryptamine receptor 2A (Mus musculus), P35363. CHO-K1 mHTR2A beta-arrestin complementation; percent of 30 µM serotonin response. activation, % at 7.6 µM. hit rate 0.66% among 360,000. AID 624169, 2012;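 active = activation above a run cutoff, the mean activation of all tested compounds plus 3 SD, cut at about 14% in these data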;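 note: 0% = plate median of compound wells and 100% = 30 µM serotonin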
APJ ag: agonists of human apelin receptor APJ, primary screen, CHO-K1 cells, PathHunter beta-arrestin, luminescence; activation, % at 20 µM; hit rate 0.11% among 330,000; AID 2520, 2010; P35414; 0% DMSO wells, 100% apelin;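 active = activation more than six SD over the plate average, tested at 20 µM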;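 note: 0% = DMSO alone and 100% = apelin-13 at 10 nM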
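Test system – PathHunter CHO-K1 APJ (AGTRL-1) beta-arrestin reporter cells · Input – 1000 cells/well · Compound – single test compound dose, 20 µM final, 1% DMSO · Times – compound stimulation 90 min at 25 °C, detection 60 min · Technique – beta-gal luminescence · Read-out basis – APJ–arrestin association signal · Control set – negative DMSO alone, positive Apelin-13 at 10 nM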
CCR6 antag: CCR6 receptor antagonists, primary screen, cell-based, CHO-K1, luminescence, beta-arrestin, uHTS; CHO-K1 CCR6 PathHunter beta-arrestin, CCL20-stimulated; hit rate 0.49% among 340,000; C-C chemokine receptor type 6 (Homo sapiens), P51684; AID 493098, 2011; inhibition, % at 20 µM;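 active = compounds whose inhibition of the agonist-driven luminescence signal at 20 µM reaches about 50%, limit read from the data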;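 note: cells stimulated with CCL20 at 14 nM final; plate controls were DMSO with CCL20 for no effect and DMSO without agonist for full effect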
EBI2 antag conf: EBI2 antagonist hit retest, beta-arrestin, confirmation, cell-based, single concentration, luminescence, 7a,25-OHC stimulation. shares compounds with EBI2 block. 7a,25-OHC antagonism. inhibition, % at 5 µM. hit rate 29% among 2,400. AID 651997, 2013;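 active = inhibition of at least 50%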
EBI2 ag: EBI2 agonist activity of antagonist hits, confirmation, counter-screen for EBI2 antagonist project, cell-based, single concentration, agonist mode, luminescence | shares compounds with EBI2 block | EBI2-expressing cells, 60 min; 0% vehicle, 100% 7α,25-dihydroxycholesterol control | activation, % at 5 µM | 2,400 tested, under 10 active;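 active = activation of at least 50%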
bGal counter: E. coli beta-galactosidase enzyme inhibition, confirmation, counter-screen for EBI2 antagonist project, biochemical, luminescence, single concentration; shares compounds with EBI2 block; purified beta-galactosidase, luminescent Galacton Star, 15 min; inhibition, % at 5 µM; hit rate 1% among 2,400; AID 652176, 2013;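 active = replicate-average signal at least 3 plate SD below neutral wells, shown as high inhibition, flagging enzyme-inhibiting false positives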;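 note: 0% = DMSO wells with enzyme and 100% = wells lacking enzyme; higher means stronger loss of beta-gal luminescence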
* = called active by the depositor. The list is not random: actives were taken first. Their share in the collection is about 2.1%.

`O=C(c1ccccc1)N1CCN(c2ncccn2)CC1` gave CXCR6 inh 7, EBI2 block -2, APJ antagonist -8, m5-HT2A agonist -3, APJ ag 0 and CCR6 antag -2.
COc1ccc(OC2CCN(C(=O)Nc3ccc(C)cc3)CC2)cc1 was read as CXCR6 inh -12, EBI2 block 83*, APJ antagonist -22, m5-HT2A agonist 0, APJ ag -2, CCR6 antag 3, EBI2 antag conf 61*, EBI2 ag 2 and bGal counter 3.
For O=C(NCc1ccccc1)c1ccc(C2SCC(=O)N2Cc2ccccc2)cc1 (stereo unspecified) the results were CXCR6 inh 9, EBI2 block 41*, APJ antagonist 8, m5-HT2A agonist -4, APJ ag -2, CCR6 antag 11, EBI2 antag conf 36, EBI2 ag -1 and bGal counter -9.
C(=C\c1ccccc1)/CN1CCN(C(c2cccc3ccccc23)c2nnnn2Cc2ccccc2)CC1 (stereo unspecified) was read as CXCR6 inh 12, EBI2 block 64*, m5-HT2A agonist -6, EBI2 antag conf 31, EBI2 ag 1 and bGal counter 7.
CCn1c(SCC(=O)NNC(=O)c2ccc(C)cc2)nnc1-c1ccco1 was read as CXCR6 inh 5, EBI2 block 80*, APJ antagonist -6, m5-HT2A agonist -2, APJ ag 0, CCR6 antag 11, EBI2 antag conf 50, EBI2 ag -1 and bGal counter -18.
For CN(CC(=O)Nc1ccccc1C(F)(F)F)C(=O)CSc1nc(N)cc(N)n1 the results were CXCR6 inh 5, EBI2 block -11, m5-HT2A agonist -2 and CCR6 antag -6.
Screening Cc1ccc(Nc2c(-c3ccccc3O)nc3cnccn23)cc1 returned CXCR6 inh 3, EBI2 block 57*, APJ antagonist -13, m5-HT2A agonist -1, APJ ag -3, CCR6 antag 6, EBI2 antag conf 32, EBI2 ag 2 and bGal counter 8.
`O=S(=O)(c1cccs1)N1CCN(CCOc2ccc(Cl)cc2)CC1` gave CXCR6 inh -7, EBI2 block 64*, APJ antagonist -1, m5-HT2A agonist -6, APJ ag -4, CCR6 antag 12, EBI2 antag conf 45, EBI2 ag 1 and bGal counter 5.
Screening C#CCOCCOCCOCCNc1nc(N2CCN(C(=O)Cn3cc(CCO)nn3)CC2)nc(N2CCN(C(=O)Cn3cc(CCO)nn3)CC2)n1 returned CXCR6 inh -10, EBI2 block -3, m5-HT2A agonist -1 and CCR6 antag 1.
For Cc1cc(N=O)c(C)cc1O the results were CXCR6 inh 0, EBI2 block 7 and m5-HT2A agonist -4.
For Cc1cc(C)c2cc(C(=O)N3CCN(c4ncccc4C(F)(F)F)CC3)[nH]c2c1 the results were CXCR6 inh -6, EBI2 block 77*, APJ antagonist 2, m5-HT2A agonist -1, APJ ag -4, CCR6 antag 2, EBI2 antag conf 46, EBI2 ag 0 and bGal counter -9.
Screening O=C(NNC(=S)Nc1ccc(Br)cc1)c1ccc(N2CCOCC2)c([N+](=O)[O-])c1 returned CXCR6 inh 21, EBI2 block 12, APJ antagonist 32, m5-HT2A agonist 1, APJ ag -5 and CCR6 antag 46.
`O=C(NCCN1C(=O)S/C(=C\c2ccc(Cl)cc2)C1=O)c1ccc(F)c(S(=O)(=O)N2CCOCC2)c1` gave CXCR6 inh 0, EBI2 block 67*, APJ antagonist -8, m5-HT2A agonist 1, APJ ag 0, CCR6 antag -5, EBI2 antag conf 48, EBI2 ag 2 and bGal counter -1.
Cc1ccc(-c2cc(C(=O)N3CCCc4ccccc43)c3ccccc3n2)cc1 was read as CXCR6 inh 2, EBI2 block 10, APJ antagonist -4, m5-HT2A agonist -5, APJ ag -6 and CCR6 antag 14.
For O=C(c1cc2ccccc2o1)N1CCN(Cc2nc3ccccc3s2)CC1 the results were CXCR6 inh -3, EBI2 block 68*, m5-HT2A agonist 5, EBI2 antag conf 55*, EBI2 ag 0 and bGal counter -1.
COC(C[C@H]1O[C@H]1[C@@H](O)[C@@H](C)OCc1ccccc1)OC was read as CXCR6 inh -3, EBI2 block -12, APJ antagonist -7, m5-HT2A agonist -3, APJ ag -3 and CCR6 antag 11.
Screening N#C/C(=C\c1cn(CCOc2ccccc2)c2ccccc12)C(=O)NCc1ccco1 returned CXCR6 inh 8, EBI2 block 46*, APJ antagonist 9, m5-HT2A agonist 2, APJ ag -7, CCR6 antag 29, EBI2 antag conf 22, EBI2 ag 0 and bGal counter 8.
For CC1CCN(C(=O)c2ccc(SCc3ccccc3F)c([N+](=O)[O-])c2)CC1 the results were CXCR6 inh 2, EBI2 block 11, APJ antagonist -4, m5-HT2A agonist -3, APJ ag -1 and CCR6 antag 26.
`CC1(C(=O)NS(=O)(=O)c2ccc(Br)cc2)CCN1C(=O)CCc1ccccc1` (stereo unspecified) gave CXCR6 inh 0, EBI2 block 4 and m5-HT2A agonist 2.
Screening Cc1ccc(OCC(=O)N2CCN(S(=O)(=O)c3ccc4c(c3)OCCO4)CC2)c(C)c1 returned CXCR6 inh 2, EBI2 block 70*, APJ antagonist 10, m5-HT2A agonist -8, APJ ag -1, CCR6 antag 10, EBI2 antag conf 53*, EBI2 ag 2 and bGal counter 4.

Screening results: PubChem BioAssay, several laboratories
